A selection: hits, their analogues and other compounds. The true share with any hit is near 12%.
Arbovirus anti – blocks arbovirus infection; AID 1251; inhibition, % at 10 µM; 0.37% of 200,000 active; arbovirus infection cell-based antiviral screen; in the data active = inhibition above about 30%
Lmaj promast – reduces viability of Leishmania major promastigotes. resazurin fluorescence viability. inhibition, % at 10 µM. 9% of 200,000 active. AID 1063;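 note: promastigotes grown with compound for 44 hours at 28 °C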
CHOP inhibitor – CHOP inhibition in unfolded protein response; CHO-K1 CHOP-promoter luciferase, tunicamycin-induced, 15-18 h; inhibition, % at 10 µM; 3.8% of 220,000 active; AID 2732;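 active = compounds that reduced the stress-induced luciferase reporter signal by more than about 70% of percent inhibition, limit read from the data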;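 note: 0% = tunicamycin plus vehicle and 100% = wells without tunicamycin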
PKD1 kinase inh – PKD1 (human) kinase inhibition | Q15139 | PKD1 kinase fluorescence polarization assay | inhibition, % (no concentration beside the values) | 0.056% of 200,000 active
Wee1 degr inh – blocks degradation of human Wee1 kinase. P30291. HeLa Luc-Wee1K328M stability, luciferase luminescence; 100% = proteasome inhibitor MG132 effect. reporter increase, % at 5 µM. 1.2% of 220,000 active. AID 1321;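 active = activation above the mean of all tested compounds plus 3 SD, set per screening run, cut at about 8.8% in these data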;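 note: cells exposed to compound for 20 h before luminescence read; 0% = DMSO alone and 100% = MG132 at 30 µM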
Rad51 HR inh – blocks human Rad51 in homologous recombination; hRad51 DNA strand exchange, fluorescence dequenching; inhibition, % at 10 µM; 0.085% of 200,000 active;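 active = inhibition above 40% at the single screening dose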;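 note: 0% = DMSO control wells and 100% = blanks with heterologous ssDNA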
Target sequence (Q06609 whole entry, looked up): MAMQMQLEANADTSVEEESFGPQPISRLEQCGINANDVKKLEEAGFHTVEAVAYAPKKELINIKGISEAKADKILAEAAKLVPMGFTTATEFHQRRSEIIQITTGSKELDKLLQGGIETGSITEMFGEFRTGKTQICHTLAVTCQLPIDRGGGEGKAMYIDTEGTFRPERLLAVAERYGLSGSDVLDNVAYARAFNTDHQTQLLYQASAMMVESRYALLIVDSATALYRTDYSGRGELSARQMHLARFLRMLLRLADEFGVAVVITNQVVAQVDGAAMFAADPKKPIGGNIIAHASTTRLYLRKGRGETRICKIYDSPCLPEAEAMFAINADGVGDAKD
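Test system – preformed human Rad51 ssDNA filaments · Reagent – Donor/quencher-labelled 47-bp dsDNA substrate · Incubation – 37 °C 15-min filament assembly, 30-min compound preincubation, 15-min exchange · Signal – FRET fluorescence dequenching, excitation 485 nm, emission 520 nm · Read-out – percent inhibition from fluorescence, normalised to plate control and blank means · Benchmarks – plate control and blank wells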
* marks the source's active call; other numbers are inactive results; nt = no result shown. Cut-off read from the data, not from the text of the source, unless noted: active = inhibition above about 50%; inactive = the rest.

SMILES	Arbovirus anti	Lmaj promast	CHOP inhibitor	PKD1 kinase inh	Wee1 degr inh	Rad51 HR inh
CCOc1ccc(N(CC(=O)Nc2cc(C)ccc2C)S(=O)(=O)c2c(C)[nH]c(=O)[nH]c2=O)cc1	nt	nt	-2	nt	3	-4
CCc1ccc(CN2CCCC(CNS(=O)(=O)c3ccc(OC)cc3)C2)cc1 (stereo not drawn)	-39	84*	6	-2	2	nt
CCc1cc(=O)oc2cc3occ(-c4ccc(OC)c(F)c4)c3cc12	-17	20	-5	-3	-5	9
CCn1c2ccccc2c2cc(NC(=O)Cc3ccc(S(=O)(=O)N4CCOCC4)s3)ccc21	-12	81*	4	-2	8	-19
N#C/C(=C/c1ccc(-c2ccc(Br)cc2)o1)C(=O)NC1CCCCC1	6	81*	58	-2	-1	-19
O=S(=O)(c1ccc(Cl)nc1)N1CCN(Cc2ccc3c(c2)OCO3)CC1	0	43	46	-3	1	5
O=C(c1ccc(Cl)cc1[N+](=O)[O-])N1CCN(c2ccccn2)CC1	-3	-3	20	-3	9.3*	9
CC(=O)C1=C(O)C(=O)N(c2ccc(C)cc2)C1c1ccccn1 (stereo not drawn)	-1	-7	6	-1	2	-8
COc1ccc(-n2c(SCC(=O)N/N=C(\C)c3cccnc3)nc3ccccc3c2=O)cc1	nt	nt	2	nt	-3	-2
CCS(=O)(=O)c1nc(S(=O)(=O)c2ccc(Cl)cc2)c(N2CCc3ccccc3C2)s1	5	51*	41	6	5	nt
COc1ccc(S(=O)(=O)N2Cc3ccccc3CC2C(=O)Nc2ccc3c(c2)OCO3)cc1 (stereo not drawn)	1	19	-40	1	0	-6
O=C(/C=C/c1ccc(O)cc1)c1ccccc1	nt	nt	-22	nt	-1	nt
Fc1ccc(NC(=S)Nc2ccc(Cl)cc2)cc1	11	63*	12	1	1	-15
O=C(O)CCCN1C(=O)C(=O)/C(=C(/O)c2ccccc2)C1/C=C/c1ccccc1 (stereo not drawn)	13	-3	-11	-9	-3	-8
Cc1ccc2cccc(OCC(=O)Nc3ccc4c(c3)OCO4)c2n1	-5	3	5	0	5	7
O=C(CN(C(=O)CCC(=O)Nc1nccs1)c1ccccc1F)NCC1CCCO1 (stereo not drawn)	1	-5	73*	2	-1	-2
CN(C)c1ccc2c3c(ccc(N(C)C)c13)C(=O)OC2	nt	nt	11	nt	-2	nt
O=C(CSCc1ccccc1)N/N=C/c1ccc(OCC(=O)N2CCCCC2)cc1	-2	57*	-18	-13	0	nt
S=C(Nc1ccc(Cl)cc1)N(CCCN1CCOCC1)Cc1cccs1	4	-9	30	-6	5	3
O=C(CCl)NC(=O)NC12CC3CC(CC(C3)C1)C2	3	101*	103*	-5	-1	2
Cc1cc(C)c(S(=O)(=O)N(C2=NCCS2)S(=O)(=O)c2c(C)cc(C)cc2C)c(C)c1	-1	98*	67	-3	-1	7
Cc1cc(C)c(NC(=O)CS(=O)CC(=O)NC2CCCc3ccccc32)c(C)c1 (stereo not drawn)	3	1	41	-6	0	0
O=S(=O)(c1ccc(N2CCN(S(=O)(=O)c3ccccc3)CC2)nc1)N1CCCC1	-8	8	23	-3	6	-24
O=C(N/N=C/c1ccc(Cl)cc1)c1cc(-c2cccnc2)nc2ccccc12	-14	98*	84*	0	2	11
COc1ccc(CCNC(=O)COc2ccc(N(C)S(=O)(=O)c3ccc(Cl)cc3)cc2)cc1	-23	97*	25	-1	0	0
COc1ccccc1/C=C/CN1CCN(Cc2ccc(F)cc2)C(CCO)C1 (stereo not drawn)	2	83*	33	-6	1	4
CCCn1c(NCc2ccco2)nc2c1c(=O)n(C)c(=O)n2C	9	-9	13	-8	1	2
O=C(Cc1ccccc1)N/N=C/c1ccc([N+](=O)[O-])s1	-27	101*	-79	0	-1	-7
CCn1c(NC(=O)c2ccc(C)cc2)c2ccccc2nc1=O	11	77*	7	-1	0	1
Cc1cccc(NC(=O)N2CCN(Cc3ccc4c(c3)OCO4)CC2)c1C	-12	56*	17	2	3	1
